From ChEMBL document CHEMBL1123915, “Macrolides with gastrointestinal motor stimulating activity” (1987)
In brackets after ≈: the same amount, converted by molar mass.

Assays:
[1] = test system: Bacillus subtilis; experiment: Antibacterial activity against Bacillus subtilis ATCC 6633; type: functional
Summary of the method: (§1)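 MIC determined by agar dilution. Strains as listed on each line.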

[2] = test system: Bacillus cereus; experiment: Antibacterial activity against Bacillus cereus IFO 3001; type: functional; summary of the method: as §1
[3] = test system: Canis familiaris; experiment: Evaluated for gastrointestinal motor stimulating (GMS) activity in dog estimated in vivo by 2 x 2 points parallel line assay. Activity of EM-A was assumed to be 1; type: functional, Canis lupus familiaris
Summary of the method: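 Fasted conscious dogs carried chronically implanted serosal force transducers recording circular muscle contraction in the gastric body, antrum and small intestine. Dosing was an intravenous bolus 10–15 min after interdigestive gastric contractions ended. Antral contractile waves were integrated for 10 min from injection. Relative potency came from a 2 × 2 parallel line assay with five animals per dose, using EM as the reference in each assay.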

[4] = test system: Escherichia coli; experiment: Antibacterial activity against Escherichia coli NIHJ; type: functional; summary of the method: as §1
[5] = test system: Klebsiella pneumoniae; experiment: Antibacterial activity against Klebsiella pneumoniae ATCC 10031; type: functional; summary of the method: as §1
[6] = test system: Staphylococcus aureus; experiment: Antibacterial activity against Staphylococcus aureus ATCC 6538P; type: functional; summary of the method: as §1

Row | SMILES | MIC [1] | MIC [2] | MIC [4] | MIC [5] | MIC [6] | GMS activity [3]
1 | C#CC[N+](C)(C)C1CC(C)OC(O[C@@H]2C(C)C(OC3CC(C)(OC)C(O)C(C)O3)C(C)C(=O)OC(CC)[C@@](C)(O)[C@H](O)[C@@H](C)C3O[C@@]2(C)C[C@H]3C)C1O.[Br-] (stereo not given in full) | > 100 µg/mL | > 100 µg/mL | > 100 µg/mL | > 100 µg/mL | > 100 µg/mL | 202
2 | CCC1OC(=O)C(C)C(O[C@H]2C[C@@](C)(OC)[C@@H](O)[C@@H](C)O2)C(C)[C@@H](O[C@@H]2O[C@H](C)C[C@@H](N(C)CC)[C@H]2O)[C@]2(C)CC(C)=C(O2)[C@H](C)[C@@H](O)[C@]1(C)O (stereo not given in full) | > 100 µg/mL | > 100 µg/mL | > 100 µg/mL | > 100 µg/mL | > 100 µg/mL | 18
3 | C=CC[N+](C)(C)C1CC(C)OC(O[C@@H]2C(C)C(OC3CC(C)(OC)C(O)C(C)O3)C(C)C(=O)OC(CC)[C@@](C)(O)[C@H](O)[C@@H](C)C3O[C@@]2(C)C[C@H]3C)C1O.[Br-] (stereo not given in full) | 100 µg/mL | 100 µg/mL | > 100 µg/mL | > 100 µg/mL | 100 µg/mL | 115
4 | CCC1OC(=O)C(C)C(OC2CC(C)(OC)C(O)C(C)O2)C(C)[C@@H](OC2OC(C)CC([N+](C)(C)C)C2O)[C@]2(C)C[C@@H](C)C(O2)[C@H](C)[C@@H](O)[C@]1(C)O.[I-] (stereo not given in full) | > 100 µg/mL | > 100 µg/mL | > 100 µg/mL | > 100 µg/mL | > 100 µg/mL | 65
5 | CC[C@H]1OC(=O)[C@H](C)[C@@H](O[C@H]2C[C@@](C)(OC)[C@@H](O)[C@H](C)O2)[C@H](C)[C@@H](O[C@@H]2O[C@H](C)C[C@H](N(C)C)[C@H]2O)[C@](C)(O)C[C@@H](C)C(=O)[C@H](C)[C@@H](O)[C@]1(C)O [ERYTHROMYCIN] | 0.1 µg/mL (≈ 0.136 µM) | 0.1 µg/mL (≈ 0.136 µM) | 12.5 µg/mL (≈ 17 µM) | 6.25 µg/mL (≈ 8.52 µM) | 0.2 µg/mL (≈ 0.273 µM) | 1

Further lines, with some results ahead:

Row | MIC [1] | MIC [2] | MIC [4] | MIC [5] | MIC [6] | SMILES | GMS activity [3]
6 | > 100 µg/mL | > 100 µg/mL | > 100 µg/mL | > 100 µg/mL | > 100 µg/mL | CCC1OC(=O)C(C)C(O[C@H]2C[C@@](C)(OC)[C@@H](O)[C@@H](C)O2)C(C)[C@@H](O[C@@H]2O[C@H](C)C[C@@H]([N+](C)(C)CC)[C@H]2O)[C@]2(C)CC(C)=C(O2)[C@H](C)[C@@H](O)[C@]1(C)O.[I-] (stereo not given in full) | 111
7 | > 100 µg/mL | > 100 µg/mL | > 100 µg/mL | > 100 µg/mL | 100 µg/mL | C=CC[N+](C)(C)[C@@H]1C[C@@H](C)O[C@@H](O[C@@H]2C(C)C(O[C@H]3C[C@@](C)(OC)[C@@H](O)[C@@H](C)O3)C(C)C(=O)OC(CC)[C@@](C)(O)[C@H](O)[C@@H](C)C3=C(C)C[C@]2(C)O3)[C@@H]1O.[Br-] (stereo not given in full) | 256
8 | 100 µg/mL | 100 µg/mL | > 100 µg/mL | > 100 µg/mL | 100 µg/mL | C#CC[N+](C)(C)[C@@H]1C[C@@H](C)O[C@@H](O[C@@H]2C(C)C(O[C@H]3C[C@@](C)(OC)[C@@H](O)[C@@H](C)O3)C(C)C(=O)OC(CC)[C@@](C)(O)[C@H](O)[C@@H](C)C3=C(C)C[C@]2(C)O3)[C@@H]1O.[Br-] (stereo not given in full) | 2890
9 | > 100 µg/mL | > 100 µg/mL | > 100 µg/mL | > 100 µg/mL | > 100 µg/mL | CCC1OC(=O)C(C)C(O[C@H]2C[C@@](C)(OC)[C@@H](O)[C@@H](C)O2)C(C)[C@@H](O[C@@H]2O[C@H](C)C[C@@H]([N+](C)(C)C)[C@H]2O)[C@]2(C)CC(C)=C(O2)[C@H](C)[C@@H](O)[C@]1(C)O.[I-] (stereo not given in full) | 21
10 | 25 µg/mL (≈ 34.9 µM) | 25 µg/mL (≈ 34.9 µM) | > 100 µg/mL | > 100 µg/mL | 50 µg/mL (≈ 69.8 µM) | CC[C@H]1OC(=O)[C@H](C)[C@@H](O[C@H]2C[C@@](C)(OC)[C@@H](O)[C@H](C)O2)[C@H](C)[C@@H](O[C@@H]2O[C@H](C)C[C@H](N(C)C)[C@H]2O)[C@@]2(C)CC(C)=C(O2)[C@H](C)[C@@H](O)[C@]1(C)O | 10
